PLCg1 inh = inhibitors of human phospholipase C gamma1; P19174; purified PLC-gamma1, fluorogenic substrate, fluorescence; inhibition, % at 12.2 µM; 370,000 compounds, 0.84% hits; AID 720700; in the data active = inhibition above about 9.5%
sPLA2-III inh = Inhibits HGIII-sPLA2 liposome hydrolysis, primary screen. QFRET BODIPY PC-A2 liposome hydrolysis, fluorescence. inhibition, % at 12.2 µM. AID 743126. 370,000 compounds, 0.56% hits;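 active = inhibition above mean plus 3 SD of compounds lying within the high and low control bounds, cut at about 19% in these data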
procasp7 counter = activates human procaspase-7, counter-screen for procaspase-3 activators; activation, % at 8.5 µM; 330,000 compounds, 0.093% hits; AID 463210; recombinant procaspase-7, Ac-DEVD-pNA absorbance 405 nm; D23A/D198A/D206A triple mutant, cannot self-cleave; scale: DMSO 0, 5 µM enzyme 100;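 active = percent activation above the screen-wide mean plus 3 SD, cut at about 25% in these data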
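buffer or medium = Zinc-free HEPES/NaCl buffer, pH 7.4 | material = Procaspase-7 triple mutant (PC-7 D3A) | input = 2 µM procaspase-7 mutant as dispensed | signal = Epi-absorbance of released pNA at 405 nm, two timepoints | timing = 1 h preincubation, 2 h reaction | replicates = singlicate compound testing | evaluation = % activation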
PLCb3 inh = inhibitors of human phospholipase C beta3; Purified PLC-beta3, fluorogenic substrate, fluorescence; 370,000 compounds, 0.18% hits; inhibition, % at 12.2 µM; Q01970
proCasp3 act = procaspase-3 (human) activation; 330,000 compounds, 0.11% hits; recombinant procaspase-3 D3A, Ac-DEVD-pNA absorbance 405 nm; activation, % at 8.5 µM;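 active = activation above the mean of all tested compounds plus 3 SD, cut at about 21% in these data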
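Test system: Procaspase-3 D3A mutant, all three cleavage aspartates alanine | Dosing: Single dose, 8.5 µM nominal compound, 0.8% DMSO | Schedule: 1 h preincubation, 2 h reaction | Technique: 405 nm absorbance of p-nitroaniline, reads at 0 and 120 min | Repeats: One well per compound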
PLCg1 ctr = inhibits human PLC-gamma1 in PLC-beta3 counter-screen; shares compounds with PLCg1 inh; purified PLC-gamma1, fluorogenic substrate, fluorescence; inhibition, % at 12.3 µM; 3,300 compounds, 3.1% hits; AID 743258; in the data active = inhibition above about 9.5%
PLCbeta3 conf = confirmation of human PLC-beta3 inhibitors; shares compounds with PLCg1 inh; purified PLC-beta3, fluorogenic substrate fluorescence; inhibition, % at 12.3 µM; 3,300 compounds, 1% hits; AID 743261
Hits are given with their value; i = inactive; nt = no result given. In the library only some 1.6% were active in any assay of this set; here they are far more common. Rule as the data show it, unless noted: active = inhibition above about 11%; inactive = the rest.

SMILES | PLCg1 inh | sPLA2-III inh | procasp7 counter | PLCb3 inh | proCasp3 act | PLCg1 ctr | PLCbeta3 conf
Cc1occc1C(=O)N/N=C/c1ccc(OCc2ccccc2)cc1 | 15 | i | i | i | i | i | i
O=c1oc2ccccc2c(N2CCCC2)c1[N+](=O)[O-] | i | i | i | i | i | nt | nt
Cc1ccc(NS(=O)(=O)c2ccc(OCC(=O)NCc3ccncc3)cc2)cc1 | i | i | i | 11.2 | i | i | i
CCN(CC)S(=O)(=O)c1ccc2c(c1)c(=O)c(C(=O)NCc1cccs1)cn2C | 9.6 | i | i | i | i | i | i
CCCOc1ncnc2c1sc1nc3c(cc12)COC(C)(C)C3 | i | i | i | i | i | nt | nt
O=C(Nc1ccccc1)C1C2CCC3C(CCC21)C3(Cl)Cl (stereo unspecified) | 10.8 | i | i | i | i | i | i
CC(C)(C)NCCCCOc1ccccc1F | i | i | i | i | i | nt | nt
COc1cc(C(=O)N2CCCCC2c2cc(C(=O)NC(C)C)no2)cc(OC)c1C (stereo unspecified) | 13 | i | nt | i | nt | i | i
CC1CC(C)CN(C(=O)COC(=O)COc2ccccc2C#N)C1 (stereo unspecified) | 12.7 | i | i | i | i | i | i
Cc1cnc(NC(=O)C2CC=CCC2)s1 (stereo unspecified) | i | i | i | i | i | nt | nt
CC1(C(=O)O)CCCN1C(=O)c1cc2ccccc2s1 (stereo unspecified) | i | i | nt | i | nt | nt | nt
CCOC(=O)CCCCCC(=O)Nc1ccc2c(c1)C(=O)N([C@H](C)CO)C[C@@H](C)[C@@H](CN(C)C(=O)CCC(F)(F)F)OCCCC[C@H](C)O2 | 12.2 | i | nt | i | nt | i | i
CCOc1ccc(C(=O)Nc2ccc3c(c2)OCCO3)cc1[N+](=O)[O-] | 10 | i | i | i | i | i | i
C[C@H](CO)N1C[C@H](C)[C@@H](CN(C)C(=O)Nc2ccc(F)cc2)Oc2ccc(NS(C)(=O)=O)cc2C1=O | i | i | i | i | i | nt | nt
Cn1c(=NC(=O)CS(=O)(=O)c2ccccc2)sc2ccccc21 | i | i | i | i | i | nt | nt
COc1cccc(/C=N/NC(=S)Nc2cccnc2)c1 | i | i | i | i | i | nt | nt
COC(=O)CSC1=C(C#N)C(=O)NC2(CCCCC2)S1 | 16 | i | i | i | i | i | i
CCC(=O)N(CCc1ccccc1)Cc1cc2cccc(C)c2[nH]c1=O | i | i | i | i | i | nt | nt
CCOc1ccc(CN2C(=O)CC(=O)N(S(=O)(=O)c3ccc(OCC)cc3)C2=O)cc1 | i | i | i | i | i | nt | nt
CN(C)c1cccc(NC(=O)c2cccc3ccccc23)c1 | i | i | i | i | i | nt | nt
CC(C)c1ccccc1NC(=O)Nc1ccc2c(c1)OCO2 | 12 | i | i | i | i | 9.7 | i
CCc1nnc(NC(=O)CCC(=O)N2CCN(CCOc3ccc(C)cc3)CC2)s1 | i | i | i | 14 | i | i | i
O=S(=O)(Nc1nc2ccccc2s1)c1cc(F)ccc1F | 9.5 | i | i | i | i | i | i
N/C(=N\N=C\c1ccc2c(c1)OCO2)c1nonc1N | 9.8 | i | i | 13.1 | i | i | i
NC(Cc1ccc(C(F)(F)F)cc1)c1csc(NC(=O)NCCc2ccccc2)n1 (stereo unspecified) | 12 | i | nt | i | nt | i | i
SMILES | PLCg1 inh | sPLA2-III inh | procasp7 counter | PLCb3 inh | proCasp3 act | PLCg1 ctr | PLCbeta3 conf
CCn1c(SCC(=O)NNC(=S)Nc2ccc(C)cc2)nnc1-c1ccc(Cl)cc1 | i | i | i | i | i | nt | nt
Nc1nc(SCC(=O)Nc2ccccc2Oc2ccccc2)n[nH]1 | i | i | i | 12 | i | i | i
COc1ccccc1CNC(=O)CCc1ccccc1 | 10 | i | i | i | i | i | i
CC(C)C[C@@H]1CC2=C(C(=O)OC(C)(C)O2)[C@H](c2ccc(Cl)cc2)O1 | i | i | nt | i | nt | nt | nt
O=C(c1cccc([N+](=O)[O-])c1)N1CCN(c2ccc(Cl)cc2)CC1 | 11 | i | i | i | i | i | i
CCn1cnc2scc(-c3ccc(OC)cc3)c2c1=O | i | i | i | i | i | nt | nt

Source: PubChem
